Holding throughout (format): functional
Common to all, as to details: read-out: DIZ

Experiment [1] has as its system Salmonella sp. Put plainly: Antibacterial activity against Salmonella sp. at 6.25 ug/ml after 24 to 48 hrs by well plate diffusion method. The procedure, abridged: (§1)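 Agar well diffusion: 15-20 mL agar per dish, plates dried 1 h at 37 ± 2 °C in laminar flow, then seeded. Wells cut with an agar punch, each loaded with compound dissolved in DMSO (6.25 or 12.5 μg/mL). DMSO solvent control, ciprofloxacin standard. Plates in triplicate, incubated 37 ± 2 °C for 24–48 h. Inhibition zone diameter read in mm, with SD.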

Experiment [2] relates to Penicillium sp. Put plainly: Antifungal activity against Penicillium sp. at 12.5 ug/ml after 72 hrs by well plate method.
The subject of experiment [3] is Aspergillus niger. Put plainly: Antifungal activity against Aspergillus niger at 6.25 ug/ml after 72 hrs by well plate method.
Experiment [4] has as its system Escherichia coli. Put plainly: Antibacterial activity against Escherichia coli at 6.25 ug/ml after 24 to 48 hrs by well plate diffusion method. The method, boiled down:
as §1

In experiment [5] the test system is Aspergillus flavus. Put plainly: Antifungal activity against Aspergillus flavus at 6.25 ug/ml after 72 hrs by well plate method.
Experiment [6] deals with Aspergillus terreus. Put plainly: Antifungal activity against Aspergillus terreus at 6.25 ug/ml after 72 hrs by well plate method. The procedure, abridged: (§2)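 Sabouraud agar: peptone 10 g, glucose 40 g, agar 20 g per litre water, pH 5.7. Spore suspension made from a loopful of fungus in 3 mL normal saline and lawned on 20 mL agar per dish. Excess decanted, plates dried 1 h at 37 °C. Wells punched and loaded with compound in DMSO (6.25 or 12.5 μg/mL). DMSO control. Triplicate plates held at 25 °C for 72 h. Inhibition zone diameter measured. A. terreus strain NCIM 1325.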

Experiment [7] has as its system Staphylococcus aureus. Put plainly: Antibacterial activity against Staphylococcus aureus at 6.25 ug/ml after 24 to 48 hrs by well plate diffusion method. The method, boiled down:
as §1

Experiment [8] has as its system Xanthomonas sp. Put plainly: Antibacterial activity against Xanthomonas sp. at 6.25 ug/ml after 24 to 48 hrs by well plate diffusion method. The procedure, abridged: as §1
The test system of experiment [9] is Xanthomonas sp. Put plainly: Antibacterial activity against Xanthomonas sp. at 12.5 ug/ml after 24 to 48 hrs by well plate diffusion method. The method, boiled down: as §1
Experiment [10] concerns Aspergillus flavus. Put plainly: Antifungal activity against Aspergillus flavus at 12.5 ug/ml after 72 hrs by well plate method.
Experiment [11] concerns Staphylococcus aureus. Put plainly: Antibacterial activity against Staphylococcus aureus at 12.5 ug/ml after 24 to 48 hrs by well plate diffusion method. The method, boiled down:
as §1

For experiment [12], the system named is Salmonella sp. Put plainly: Antibacterial activity against Salmonella sp. at 12.5 ug/ml after 24 to 48 hrs by well plate diffusion method. The method, boiled down:
as §1

The subject of experiment [13] is Penicillium sp. Put plainly: Antifungal activity against Penicillium sp. at 6.25 ug/ml after 72 hrs by well plate method.
The subject of experiment [14] is Escherichia coli. Put plainly: Antibacterial activity against Escherichia coli at 12.5 ug/ml after 24 to 48 hrs by well plate diffusion method. The procedure, abridged: as §1
For experiment [15], the system named is Aspergillus terreus. Put plainly: Antifungal activity against Aspergillus terreus at 12.5 ug/ml after 72 hrs by well plate method. The procedure, abridged: as §2
Experiment [16] has as its system Aspergillus niger. Put plainly: Antifungal activity against Aspergillus niger at 12.5 ug/ml after 72 hrs by well plate method.

Structures are written as SMILES.

On to `Fc1ccc(-c2cc(-c3nc4ccccc4[nH]3)c3ccccc3n2)cc1`, for which the zone of inhibition at 6.25 µg/mL in the experiment on Salmonella sp. [1] came out at 9 mm; with Aspergillus niger [3], 11 mm; with Escherichia coli [4], 11 mm; with Aspergillus flavus [5] it was 11 mm; in the experiment on Aspergillus terreus [6] it was 12 mm; in the experiment with Staphylococcus aureus [7], 12 mm. The zone of inhibition at 6.25 µg/mL with Xanthomonas sp. [8] was 11 mm; with Penicillium sp. [13] it was 15 mm. Also, the zone of inhibition at 12.5 µg/mL in the experiment on Penicillium sp. [2] came to 17 mm; with Xanthomonas sp. [9], 12 mm; in the experiment on Aspergillus flavus [10], 12 mm; with Staphylococcus aureus [11], 13 mm; in the experiment on Salmonella sp. [12], 15 mm; with Escherichia coli [14], 16 mm. Further, the zone of inhibition at 12.5 µg/mL in the experiment with Aspergillus terreus [15] turned out to be 14 mm; in the experiment with Aspergillus niger [16], 12 mm.
Turning to `Fc1ccc(-c2cc(-c3nc4cc(Cl)c(Cl)cc4[nH]3)c3cc(Cl)ccc3n2)cc1`, the zone of inhibition at 6.25 µg/mL was 20 mm in the experiment with Salmonella sp. [1]; 12 mm with Aspergillus niger [3]; 12 mm with Escherichia coli [4]; 13 mm with Aspergillus flavus [5]; 9 mm in the experiment on Aspergillus terreus [6]; 10 mm in the experiment on Staphylococcus aureus [7]. Further, the zone of inhibition at 6.25 µg/mL in the experiment on Xanthomonas sp. [8] is 14 mm; with Penicillium sp. [13], 12 mm. Besides, the zone of inhibition at 12.5 µg/mL with Penicillium sp. [2] was determined as 19 mm; in the experiment with Xanthomonas sp. [9], 16 mm; in the experiment with Aspergillus flavus [10] it was 13 mm; with Staphylococcus aureus [11] it was 12 mm; in the experiment with Salmonella sp. [12], 28 mm; in the experiment with Escherichia coli [14], 17 mm. In addition, the figures for the zone of inhibition at 12.5 µg/mL in the experiment on Aspergillus terreus [15] and in the experiment on Aspergillus niger [16] were 10 mm and 12 mm, respectively.
As for `Fc1ccc(-c2cc(-c3nc4ccc(Cl)cc4[nH]3)c3ccccc3n2)cc1`, the zone of inhibition at 6.25 µg/mL in the experiment with Salmonella sp. [1] came to 9 mm; in the experiment on Aspergillus niger [3], 15 mm; with Aspergillus flavus [5], 11 mm; in the experiment with Aspergillus terreus [6], 10 mm; in the experiment with Staphylococcus aureus [7], 12 mm; with Xanthomonas sp. [8] it was 15 mm. Besides, the zone of inhibition at 6.25 µg/mL in the experiment with Penicillium sp. [13] is 12 mm. Also, the zone of inhibition at 12.5 µg/mL amounted to 12 mm with Penicillium sp. [2]; 15 mm with Xanthomonas sp. [9]; 16 mm with Aspergillus flavus [10]; 13 mm in the experiment with Staphylococcus aureus [11]; 17 mm with Salmonella sp. [12]; 16 mm in the experiment on Escherichia coli [14]. In addition, the figures for the zone of inhibition at 12.5 µg/mL with Aspergillus terreus [15] and in the experiment on Aspergillus niger [16] were 16 mm and 18 mm, respectively.
With `Fc1ccc(-c2cc(-c3nc4ncccc4[nH]3)c3cc(F)ccc3n2)cc1`, the zone of inhibition at 6.25 µg/mL in the experiment on Salmonella sp. [1] was 13 mm; in the experiment with Aspergillus niger [3], 11 mm; in the experiment with Aspergillus flavus [5], 11 mm; with Aspergillus terreus [6], 10 mm; in the experiment on Staphylococcus aureus [7] it was 12 mm; with Xanthomonas sp. [8] it was 15 mm. In addition, the zone of inhibition at 6.25 µg/mL in the experiment with Penicillium sp. [13] turned out to be 14 mm. Further, the zone of inhibition at 12.5 µg/mL in the experiment with Penicillium sp. [2] is 15 mm; with Xanthomonas sp. [9], 16 mm; in the experiment with Aspergillus flavus [10] it was 14 mm; in the experiment on Staphylococcus aureus [11], 12 mm; in the experiment with Salmonella sp. [12], 13 mm; with Escherichia coli [14] it was 13 mm. Moreover, the results for the zone of inhibition at 12.5 µg/mL in the experiment on Aspergillus terreus [15] and in the experiment with Aspergillus niger [16] were 15 mm and 13 mm, respectively.
Consider `Fc1ccc(-c2cc(-c3nc4cc(Cl)c(Cl)cc4[nH]3)c3ccccc3n2)cc1`, for which the zone of inhibition at 6.25 µg/mL was determined as 11 mm in the experiment with Salmonella sp. [1]; 10 mm with Aspergillus niger [3]; 12 mm in the experiment with Escherichia coli [4]; 10 mm in the experiment with Aspergillus flavus [5]; 10 mm in the experiment with Aspergillus terreus [6]; 12 mm in the experiment on Staphylococcus aureus [7]. Besides, the results for the zone of inhibition at 6.25 µg/mL in the experiment with Xanthomonas sp. [8] and in the experiment with Penicillium sp. [13] were 20 mm and 12 mm, respectively. For the same compound, the zone of inhibition at 12.5 µg/mL in the experiment on Penicillium sp. [2] turned out to be 12 mm; in the experiment with Xanthomonas sp. [9] it was 22 mm; with Aspergillus flavus [10], 10 mm; with Staphylococcus aureus [11], 16 mm; in the experiment on Salmonella sp. [12] it was 12 mm; in the experiment with Escherichia coli [14] it was 16 mm. Also, the zone of inhibition at 12.5 µg/mL in the experiment with Aspergillus terreus [15] was found to be 11 mm; in the experiment on Aspergillus niger [16], 12 mm.
